# Assay outcomes (PubChem BioAssay)
# Beta apoptosis = inhibitors of cytokine-induced beta cell apoptosis, primary screen, luminescence. INS-1E cytokine-induced death, ATP luminescence, 48 h; percent of positive-control rescue, neutral wells zero. protection from apoptosis, % (concentration not given with the values). actives 0.8% (n = 300,000). AID 435005, 2010;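 active means Every replicate reaches about 75%, or at least half do and their mean reaches it too, limit read from the data; inconclusive means At least half of replicates reach the limit but their mean does not; inactive means Under half of replicates reach the limit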;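 further: 0% = cytokine-treated negative control wells and 100% = positive control rescue; higher means more ATP so stronger rescue from cytokine killing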
# Mdm2 MdmX PPI = inhibitors of human Mdm2-MdmX association, primary screen, cell-based, luminescence, split luciferase, SaOS-2, uHTS. AID 485346, 2010. inhibition, % at 8 µM. actives 3% (n = 330,000). SaOS-2 split-luciferase Mdm2/MdmX complementation;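 active means inhibition of at least 50% at 8 µM in the primary screen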
# Target sequence (O15151 whole entry, looked up): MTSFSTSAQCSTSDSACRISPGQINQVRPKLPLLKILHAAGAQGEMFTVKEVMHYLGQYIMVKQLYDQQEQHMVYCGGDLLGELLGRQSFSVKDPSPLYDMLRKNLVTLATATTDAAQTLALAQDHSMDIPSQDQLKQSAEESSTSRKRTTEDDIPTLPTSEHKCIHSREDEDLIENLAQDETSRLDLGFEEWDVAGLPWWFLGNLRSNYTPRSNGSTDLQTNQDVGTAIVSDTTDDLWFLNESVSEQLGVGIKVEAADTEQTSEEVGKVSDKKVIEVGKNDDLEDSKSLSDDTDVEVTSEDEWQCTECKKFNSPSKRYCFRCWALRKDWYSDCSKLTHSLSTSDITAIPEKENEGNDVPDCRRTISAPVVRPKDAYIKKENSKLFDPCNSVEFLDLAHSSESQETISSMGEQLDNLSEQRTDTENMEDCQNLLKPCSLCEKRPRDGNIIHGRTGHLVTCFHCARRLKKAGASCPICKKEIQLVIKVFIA
# Target sequence (Q00987 whole entry, looked up): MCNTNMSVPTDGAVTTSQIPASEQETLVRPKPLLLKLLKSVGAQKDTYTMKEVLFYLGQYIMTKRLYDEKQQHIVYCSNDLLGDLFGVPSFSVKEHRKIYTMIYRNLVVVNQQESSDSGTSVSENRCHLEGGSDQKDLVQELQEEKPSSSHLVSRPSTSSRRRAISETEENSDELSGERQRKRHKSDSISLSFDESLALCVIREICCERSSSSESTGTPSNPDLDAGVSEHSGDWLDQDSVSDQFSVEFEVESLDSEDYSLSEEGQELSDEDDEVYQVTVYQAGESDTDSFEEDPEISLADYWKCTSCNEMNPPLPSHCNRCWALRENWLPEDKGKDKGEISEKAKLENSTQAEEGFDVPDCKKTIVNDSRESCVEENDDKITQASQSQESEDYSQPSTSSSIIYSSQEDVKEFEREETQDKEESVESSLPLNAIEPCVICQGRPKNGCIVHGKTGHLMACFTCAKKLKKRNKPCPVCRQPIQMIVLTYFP
# Calb FLC = C. albicans growth inhibition with fluconazole, primary screen, CaCi-2 strain, Alamar Blue fluorescence | actives 0.57% (n = 300,000) | C. albicans CaCi-2 (fluconazole-resistant clinical isolate) + fluconazole, 48 h | AID 1979, 2009 | growth inhibition, % (no concentration beside the values);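 active means growth inhibition above about 58% in most replicates, limit read from the data, passing the limit was not always enough; inconclusive means exactly half the replicates above a set limit; inactive means most replicates below a set limit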;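 further: all wells also contain fluconazole at 8 µg/ml as a sub-toxic cotreatment; 0% = median of DMSO wells and 100% = median of geldanamycin control wells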
# T cruzi inh = inhibitors of intracellular T. cruzi growth, primary screen, luminescence, NIH3T3 host cells; T. cruzi beta-gal in NIH3T3, 90 h; inhibition, % (test concentration not listed); actives 1.4% (n = 300,000); AID 1885, 2009;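 active means mean inhibition across valid replicates above about 55%, limit read from the data; inconclusive means mean below that limit but half or more replicates reach it; inactive means mean below it, under half of replicates reach it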;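 further: signal also drops with host cell toxicity which is not excluded here; 0% = plate median of DMSO wells and 100% = zero luminescence signal; higher percent means less beta-gal luminescence so fewer parasites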
#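 assay system = mouse NIH/3T3 fibroblasts infected with β-gal-expressing T. cruzi Tulahuen C4 | input = 5,000 NIH/3T3 host cells per well | buffer or medium = DMEM plus 2% FBS | timing = 3 h host attachment, then at least 90 h co-culture | measured by = GalScreen luminescence, 60 min | evaluation = luminescence reflecting intracellular parasite burden, expressed as percent inhibition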
# NLRP3 yeast inh = NALP3 inflammasome inhibitors in reconstituted yeast, primary screen, luminescence, uHTS | Yeast reconstituted NLRP3/ASC/caspase-1, beta-gal luminescence, 24 h | inhibition, % at 10 µM | actives 0.39% (n = 330,000) | AID 2825, 2010;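 active means inhibition of 50% or more; inactive means inhibition below 50%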;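 further: plate controls were induced DMSO wells for no effect and uninduced yeast grown without galactose for full effect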
# CSC inhib = cancer stem cell viability inhibitors, primary screen, luminescence. actives 1.1% (n = 300,000). cancer stem cell-like cells viability. inhibition, % at 7.5 µM. AID 2717, 2010; in the data active means inhibition above about 75%; inconclusive means no clear call, values can overlap the other calls; tested in HMLE shEcad cells
# * marks the source's active call; other numbers are inactive results; u = inconclusive; x = no result shown. The list is not random: actives were taken first. Their share in the collection is about 5.3%.
SMILES,Beta apoptosis,Mdm2 MdmX PPI,Calb FLC,T cruzi inh,NLRP3 yeast inh,CSC inhib
CCn1nc(C)c(CNC(=O)c2ccc(OC3CCN(Cc4ccccn4)CC3)cc2)c1C,79*,2,-4,-36,23,-5
CN(CCc1ccccn1)C1CCCN(S(=O)(=O)c2ccc(F)c(Cl)c2)C1 (configuration not stated),-6,-1,-1,72*,14,8
O=C(Cn1cnc2cc([N+](=O)[O-])ccc2c1=O)NCCc1ccc(F)cc1,-2,-6,14,44,20,5
COc1cccc(CN(C)CC2CCCN(CCc3ccccc3C)C2)c1 (configuration not stated),x,21,1,55*,27,4
COC(=O)CNc1cc(S(=O)(=O)N2CCCCC2)ccc1Oc1cccc(C)c1,1,18,3,17,12,-5
Cc1cc2ccccn2c1C(=O)c1ccc(F)cc1,-3,19,4,1,48,41
NC(=O)c1ccc(N2CCN(S(=O)(=O)c3cccs3)CC2)c([N+](=O)[O-])c1,82*,36,x,x,11,-3
COC(=O)C1CCN(C(=O)CN(C)Cc2ccc(C(C)(C)C)cc2)CC1,x,24,80*,67*,15,0
CSc1ncccc1C(=O)Nc1nc2ccc(Oc3ccccc3)cc2s1,9,16,53,-7,-3,78*
c1ccc(CCNc2nc(-c3ccncc3)cs2)cc1,-3,13,6,83*,12,1
COc1ccc(CN(CCC#N)CCC2(c3ccccc3)CC(C)N(C)CC2C)cc1OC (configuration not stated),-2,0,2,1,9,-3
CCc1cccc(Nc2c([N+](=O)[O-])cc(C(=O)N3CC(=O)Nc4ccccc43)cc2[N+](=O)[O-])c1,12,10,-1,77*,13,x
Cc1cc(C)cc(NC(=O)Nc2ccc3c(c2)N(C)C(=O)CS3)c1,x,46,3,19,-1,19
CCC(=O)N(C1=C(NC)C(=O)c2ccccc2C1=O)C(C)C,45,-30,18,-14,38,-3
CCCN(CCC)C(=O)CSc1nc2n[nH]c(C)c2c(=N)n1-c1ccc(OCC)cc1,17,33,9,x,9,-17
O=c1c2ccccc2oc2cc(-c3ccc4[nH]ccc4c3)ccc12,35,-59,-15,-5,14,83*
CCC(C)C(=O)Nc1nc(C)c(-c2csc(Nc3ccc(Cl)cc3)n2)s1 (configuration not stated),-1,21,-2,58*,7,34
O=c1cc(N2CCCCC2)c(-c2ccccc2)nn1Cc1ccc(Cl)cc1,x,44,-29,48,23,103*
Cc1ccc(NCC(=O)c2ccc(C)cc2)cc1,x,-23,-30,56*,21,7
Clc1ccccc1CN1CCC(Cc2ccccc2)CC1,3,22,-13,-2,18,33
O=C(CCN1CCN(c2ccccc2)CC1)N/N=C/c1ccc(O)c(O)c1O,x,x,114*,-6,x,x
CC(C)(C)c1ccc(SCC(N)=O)cc1,-7,-7,81*,-5,17,13
Cc1ccc(C(=O)NC(=C(Cl)Cl)S(=O)(=O)c2ccc(C)cc2)cc1,-12,27,-24,-2,31,96*
Cc1ccc(-c2cc(-c3ccccc3)nc(Cl)n2)cc1,5,11,6,11,21,-4
O=C(NC1CCN(Cc2ccccc2)CC1)C1CCN(S(=O)(=O)c2cccc([N+](=O)[O-])c2)CC1,-1,10,-4,40,2,-4
SMILES,Beta apoptosis,Mdm2 MdmX PPI,Calb FLC,T cruzi inh,NLRP3 yeast inh,CSC inhib
O=[N+]([O-])c1cc2cccnc2c2ncccc12,2,22,12,24,17,37
C(#Cc1ccccc1)C[N+]1(CC#Cc2cccc3ccccc23)CCCC1,77*,48,90*,-4,9,15
C=CCOC(=O)c1sc(NC(=O)c2ccco2)nc1C,19,-26,79*,-4,15,71
Cc1cccc(C)c1-n1ncc(C(=O)NC2CCCC2)c1C1CCNCC1,-5,22,8,-12,1,6
CC(C)OC(=O)c1c(NC(=O)Cn2cnc([N+](=O)[O-])n2)sc2c1CCCC2,-9,23,2,105*,12,5
O=C(CSCc1cccc(F)c1)NCc1ccccc1,-13,-22,8,-22,15,-24
CN(C)c1nc(N)ncc1-c1ccc(Oc2ccccc2)cc1,3,20,45,70*,34,-8
CCOc1ccc(NC(=O)Nc2cc(C(C)C)ccc2C)cc1,x,30,-3,-9,11,x
C/C(=C\c1ccc(F)cc1)C(=O)c1c(C)cc(C)[nH]c1=O,x,38,-1,-2,6,x
O=C(N=Nc1c(O)n(Cc2ccccc2)c2ccccc12)c1ccc(O)cc1,8,-148,12,18,16,34
COc1cccc(NC(=S)NC(=O)Cc2ccc(Cl)cc2)c1,-4,28,-4,-6,23,-4
CCc1nnc(NC(=O)c2ccc(S(=O)(=O)N(C)Cc3ccccc3)cc2)o1,7,40,0,-6,8,25
CC(C)C(=O)NNC(=O)c1c(O)c2ccccc2[nH]c1=O,-2,-12,7,-16,7,x
Oc1c(Br)cc(Br)cc1/C=N/Nc1ccc(Cl)nn1,98*,x,83*,55*,x,100*
CCc1ccc2[nH]c(=O)c(CN(Cc3ccccc3OC)C(=O)Nc3ccccc3OC)cc2c1,8,25,0,62*,5,-7
Cc1c(C#N)c(N=CN(C)C)c(C(=O)c2ccc(Br)cc2)n1-c1ccc(Cl)cc1,10,14,14,57*,-6,-7
O=C(Nc1ccccc1C(=O)O)c1cc(S(=O)(=O)N2CCCCC2)c(Cl)cc1Cl,-5,-16,-4,58*,10,-7
Cc1ccc(/C=N\NC(=O)c2ccc(Cn3cc(Br)c([N+](=O)[O-])n3)o2)o1,-4,9,1,74*,-4,7
C/C=C1\COC(C(=O)NCc2ccccc2)(C(F)(F)F)C=C1C=C1CCCCC1 (configuration not stated),0,21,-2,17,-2,1
